Test results from ChEMBL document CHEMBL1811814, “Synthesis and evaluation of indole, pyrazole, chromone and pyrimidine based conjugates for tumor growth inhibitory activities--development of highly efficacious cytotoxic agents” (Eur J Med Chem, 2010).

Legend:
Type in all cases: functional
Design in all cases: scale not given: the % may be the effect or the level left
MCF7 = assay: Growth inhibition of human MCF7 cells assessed tumor cell growth at 10^-5 M
Summary of the method: (§1)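 NCI 60-human-tumor-cell-line panel screen. Each compound was tested at a single concentration of 10^-5 M, and percent growth of tumor cells was recorded for each cell line. Growth inhibition was expressed from these percent-growth values.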

HL-60(TB) = assay: Growth inhibition of human HL-60(TB) cells assessed tumor cell growth at 10^-5 M
Summary of the method: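 HL-60(TB), part of the 60-line panel, tested at a single concentration of 10^-5 M. The read-out is percent tumor cell growth relative to untreated growth.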

OVCAR-3 = assay: Growth inhibition of human OVCAR3 cells assessed tumor cell growth at 10^-5 M; summary of the method: as §1
SF-268 = assay: Growth inhibition of human SF268 cells assessed tumor cell growth at 10^-5 M; summary of the method: as §1
OVCAR-8 = assay: Growth inhibition of human OVCAR8 cells assessed tumor cell growth at 10^-5 M; summary of the method: as §1
UACC-62 = assay: Growth inhibition of human UACC62 cells assessed tumor cell growth at 10^-5 M
Summary of the method: (§2)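 Single-dose screen at 10^-5 M across the 60 human tumor cell line panel, run to NCI standards. The value is the percent growth of each cell line in the presence of compound. Compounds active at this dose moved on to five-concentration testing (10^-4 to 10^-8 M).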

DU-145 = assay: Growth inhibition of human DU145 cells assessed tumor cell growth at 10^-5 M; summary of the method: as §1
MDA-MB-435 = assay: Growth inhibition of human MDA-MB-435 cells assessed tumor cell growth at 10^-5 M; summary of the method: as §1
MDA-MB-231 = assay: Growth inhibition of human MDA-MB-231 cells assessed tumor cell growth at 10^-5 M; summary of the method: as §1
LOX IMVI = assay: Growth inhibition of human LOXIMVI cells assessed tumor cell growth at 10^-5 M; summary of the method: as §1
RXF 393 = assay: Growth inhibition of human RXF393 cells assessed tumor cell growth at 10^-5 M; summary of the method: as §1
PC-3 = assay: Growth inhibition of human PC3 cells assessed tumor cell growth at 10^-5 M; summary of the method: as §1
EKVX = assay: Growth inhibition of human EKVX cells assessed tumor cell growth at 10^-5 M; summary of the method: as §1
HCC 2998 = assay: Growth inhibition of human HCC2998 cells assessed tumor cell growth at 10^-5 M; summary of the method: as §1
IGROV-1 = assay: Growth inhibition of human IGROV1 cells assessed tumor cell growth at 10^-5 M; summary of the method: as §1
UACC-257 = assay: Growth inhibition of human UACC257 cells assessed tumor cell growth at 10^-5 M; summary of the method: as §2
MDA-MB-468 = assay: Growth inhibition of human MDA-MB-468 cells assessed tumor cell growth at 10^-5 M; summary of the method: as §1
SK-MEL-5 = assay: Growth inhibition of human SK-MEL-5 cells assessed tumor cell growth at 10^-5 M; summary of the method: as §1
SN12C = assay: Growth inhibition of human SN12C cells assessed tumor cell growth at 10^-5 M; summary of the method: as §1
SNB-75 = assay: Growth inhibition of human SNB75 cells assessed tumor cell growth at 10^-5 M; summary of the method: as §2
BT-549 = assay: Growth inhibition of human BT549 cells assessed tumor cell growth at 10^-5 M; summary of the method: as §1
KM12 = assay: Growth inhibition of human KM12 cells assessed tumor cell growth at 10^-5 M; summary of the method: as §1
SK-MEL-28 = assay: Growth inhibition of human SK-MEL-28 cells assessed tumor cell growth at 10^-5 M; summary of the method: as §1
NCI-H23 = assay: Growth inhibition of human NCI-H23 cells assessed tumor cell growth at 10^-5 M; summary of the method: as §1
M14 = assay: Growth inhibition of human M14 cells assessed tumor cell growth at 10^-5 M; summary of the method: as §1
HCT-116 = assay: Growth inhibition of human HCT116 cells assessed tumor cell growth at 10^-5 M; summary of the method: as §1
SF-295 = assay: Growth inhibition of human SF295 cells assessed tumor cell growth at 10^-5 M; summary of the method: as §1
SNB-19 = assay: Growth inhibition of human SNB19 cells assessed tumor cell growth at 10^-5 M; summary of the method: as §2
U-251 = assay: Growth inhibition of human U251 cells assessed tumor cell growth at 10^-5 M; summary of the method: as §2
TK-10 = assay: Growth inhibition of human TK10 cells assessed tumor cell growth at 10^-5 M; summary of the method: as §2
OVCAR-5 = assay: Growth inhibition of human OVCAR5 cells assessed tumor cell growth at 10^-5 M; summary of the method: as §1
[1] = Growth inhibition of human Hs 578T cells assessed tumor cell growth at 10^-5 M; summary of the method: as §1
SW-620 = assay: Growth inhibition of human SW620 cells assessed tumor cell growth at 10^-5 M; summary of the method: as §2
Malme-3M = assay: Growth inhibition of human MALME-3M cells assessed tumor cell growth at 10^-5 M; summary of the method: as §1
SK-MEL-2 = assay: Growth inhibition of human SK-MEL-2 cells assessed tumor cell growth at 10^-5 M; summary of the method: as §1
[2] = Growth inhibition of human […] cells assessed tumor cell growth at 10^-5 M; summary of the method: as §1
SF-539 = assay: Growth inhibition of human SF539 cells assessed tumor cell growth at 10^-5 M; summary of the method: as §1
HT-29 = assay: Growth inhibition of human HT-29 cells assessed tumor cell growth at 10^-5 M; summary of the method: as §1
NCI-H522 = assay: Growth inhibition of human NCI-H522 cells assessed tumor cell growth at 10^-5 M; summary of the method: as §1
T47D = assay: Growth inhibition of human T47D cells assessed tumor cell growth at 10^-5 M; summary of the method: as §2
NCI-H322M = assay: Growth inhibition of human NCI-H322M cells assessed tumor cell growth at 10^-5 M; summary of the method: as §1
CAKI-1 = assay: Growth inhibition of human Caki1 cells assessed tumor cell growth at 10^-5 M; summary of the method: as §1
NCI/ADR-RES = assay: Growth inhibition of human NCI/ADR-RES cells assessed tumor cell growth at 10^-5 M; summary of the method: as §1
A498 = assay: Growth inhibition of human A498 cells assessed tumor cell growth at 10^-5 M; summary of the method: as §1
UO-31 = assay: Growth inhibition of human UO31 cells assessed tumor cell growth at 10^-5 M; summary of the method: as §2
COLO 205 = assay: Growth inhibition of human COLO205 cells assessed tumor cell growth at 10^-5 M; summary of the method: as §1
HCT-15 = assay: Growth inhibition of human HCT15 cells assessed tumor cell growth at 10^-5 M; summary of the method: as §1
OVCAR-4 = assay: Growth inhibition of human OVCAR4 cells assessed tumor cell growth at 10^-5 M; summary of the method: as §1
HOP-92 = assay: Growth inhibition of human HOP92 cells assessed tumor cell growth at 10^-5 M; summary of the method: as §1
A549 = assay: Growth inhibition of human A549 cells assessed tumor cell growth at 10^-5 M; summary of the method: as §1
MOLT-4 = assay: Growth inhibition of human MOLT4 cells assessed tumor cell growth at 10^-5 M; summary of the method: as §1
K562 = assay: Growth inhibition of human K562 cells assessed tumor cell growth at 10^-5 M; summary of the method: as §1
SK-OV-3 = assay: Growth inhibition of human SKOV3 cells assessed tumor cell growth at 10^-5 M; summary of the method: as §1
HOP-62 = assay: Growth inhibition of human HOP62 cells assessed tumor cell growth at 10^-5 M; summary of the method: as §1
ACHN = assay: Growth inhibition of human ACHN cells assessed tumor cell growth at 10^-5 M; summary of the method: as §1
786-0 = assay: Growth inhibition of human 786-0 cells assessed tumor cell growth at 10^-5 M; summary of the method: as §1
NCI-H226 = assay: Growth inhibition of human NCI-H226 cells assessed tumor cell growth at 10^-5 M; summary of the method: as §1
NCI-H460 = assay: Growth inhibition of human NCI-H460 cells assessed tumor cell growth at 10^-5 M; summary of the method: as §1
CCRF-CEM = assay: Growth inhibition of human CCRF-CEM cells assessed tumor cell growth at 10^-5 M; summary of the method: as §1

C=CCn1cc(/C=C2\C(=O)N(c3c(Cl)cccc3Cl)c3ccccc32)c2ccccc21
Activity (MCF7): 89.3% | Activity (HL-60(TB)): 93.4% | Activity (OVCAR-3): 88.2% | Activity (SF-268): 77.4% | Activity (OVCAR-8): 90.7% | Activity (UACC-62): 68.7% | Activity (DU-145): 101.7% | Activity (MDA-MB-435): 100.8% | Activity (MDA-MB-231): 83.4% | Activity (LOX IMVI): 69.8% | Activity (RXF 393): 93.3% | Activity (PC-3): 58.2% | Activity (EKVX): 80.5% | Activity (HCC 2998): 92.3% | Activity (IGROV-1): 66.4% | Activity (UACC-257): 116% | Activity (MDA-MB-468): 93.3% | Activity (SK-MEL-5): 72.6% | Activity (SN12C): 94.9% | Activity (SNB-75): 71.5% | Activity (BT-549): 127.4% | Activity (KM12): 83.7% | Activity (SK-MEL-28): 109.8% | Activity (NCI-H23): 83.7% | Activity (M14): 84.7% | Activity (HCT-116): 44.8% | Activity (SF-295): 95.1% | Activity (SNB-19): 97.4% | Activity (U-251): 63.1% | Activity (TK-10): 100.4% | Activity (OVCAR-5): 98.9% | Activity [1]: 86.4% | Activity (SW-620): 86.9% | Activity (Malme-3M): 96.3% | Activity (SK-MEL-2): 102.6% | Activity [2]: 86.7% | Activity (SF-539): 92.2% | Activity (HT-29): 85.4% | Activity (NCI-H522): 88.3% | Activity (T47D): 63.9% | Activity (NCI-H322M): 96.2% | Activity (CAKI-1): 60.9% | Activity (NCI/ADR-RES): 84.6% | Activity (A498): 107.5% | Activity (UO-31): 56.7% | Activity (COLO 205): 111.6% | Activity (HCT-15): 48.8% | Activity (OVCAR-4): 79.1% | Activity (HOP-92): 72.1% | Activity (A549): 95.2% | Activity (MOLT-4): 71.8% | Activity (K562): 53.6% | Activity (SK-OV-3): 98.2% | Activity (HOP-62): 78.4% | Activity (ACHN): 80.5% | Activity (786-0): 86.2% | Activity (NCI-H226): 87% | Activity (NCI-H460): 64.8%

O=C1Nc2ccccc2/C1=C/c1cn(C(=O)c2ccc(Cl)cc2)c2ccccc12
Activity (MCF7): 59% | Activity (HL-60(TB)): 150.1% | Activity (OVCAR-3): 98.7% | Activity (SF-268): 99.8% | Activity (OVCAR-8): 95% | Activity (UACC-62): 89.3% | Activity (DU-145): 118.1% | Activity (MDA-MB-435): 109.9% | Activity (MDA-MB-231): 77.7% | Activity (LOX IMVI): 100% | Activity (RXF 393): 129.9% | Activity (PC-3): 95.6% | Activity (EKVX): 58.9% | Activity (IGROV-1): 72.6% | Activity (UACC-257): 99.6% | Activity (MDA-MB-468): 97.6% | Activity (SK-MEL-5): 97.6% | Activity (SN12C): 95.4% | Activity (SNB-75): 87.7% | Activity (BT-549): 96.4% | Activity (KM12): 40.8% | Activity (SK-MEL-28): 92.9% | Activity (NCI-H23): 90.8% | Activity (M14): 102.4% | Activity (HCT-116): 91.5% | Activity (SF-295): 114.3% | Activity (SNB-19): 99% | Activity (U-251): 99.4% | Activity (CCRF-CEM): 104.1% | Activity (TK-10): 130% | Activity (OVCAR-5): 110.2% | Activity [1]: 106% | Activity (SW-620): 102.4% | Activity (Malme-3M): 117.8% | Activity (SK-MEL-2): 119.8% | Activity [2]: 74.5% | Activity (SF-539): 99.3% | Activity (HT-29): 110% | Activity (NCI-H522): 85.5% | Activity (NCI-H322M): 126.5% | Activity (CAKI-1): 59% | Activity (NCI/ADR-RES): 104.2% | Activity (A498): 116.3% | Activity (UO-31): 74.6% | Activity (COLO 205): 58.2% | Activity (HCT-15): 92% | Activity (OVCAR-4): 78.2% | Activity (HOP-92): 99.3% | Activity (A549): 101.2% | Activity (MOLT-4): 109.3% | Activity (K562): 85.6% | Activity (SK-OV-3): 103.8% | Activity (HOP-62): 110.7% | Activity (ACHN): 102.9% | Activity (786-0): 111.4% | Activity (NCI-H226): 92.3% | Activity (NCI-H460): 107.2%
